From ChEMBL document CHEMBL1124173, “Enantiomers of 7-(2,3-epoxypropoxy)actinomycin D as dual-action DNA-acting antitumor agents” (J Med Chem, 1988)

Tests used:
L1210 [1] = test: Inhibition of synthesis of [5-3H]-uridine into RNA in L1210 cells.; format: functional, cell-based, Mus musculus; conditions: l1210
Outline: (§1)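 Actively growing L1210 cells in vitro. Incorporation of [5-3H]uridine into RNA, or [methyl-14C]thymidine into DNA, compared with untreated cells. IC50 is micromolar drug concentration giving 50% reduction in incorporation rate.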

L1210 [2] = test: Inhibition of synthesis of [methyl-14C] thymidine into DNA, in L1210 cells.; format: functional, cell-based, Mus musculus; outline: as §1
Bos taurus = organism: Bos taurus; test: Thermal denaturation of calf thymus DNA measured as ΔTm; conditions: cattle, in vitro
Mus musculus [3] = organism: Mus musculus; test: Antitumor activity measured as % increase in life span, against C26 colon carcinoma.; format: functional
Outline: (§2)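 C26 primary colon carcinoma cells (trypan blue excluding, 2.5 × 10^5 cells/mouse) implanted in CDF1 mice on day 0. Drug given ip on days 1, 5 and 9 in 0.1 mL 5% v/v Me2SO-saline at optimal dose. Read-out is median survival time; %ILS is drug-treated over control, excluding survivors. Sixty-day survivors are counted.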

Mus musculus [4] = test: Antitumor activity measured as % increase in life span, for ip administration of compound and ip inoculation of B16 melanoma.; format: functional
Outline: (§3)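 B16 brei (tumor weight/Hank's balanced salt solution 1:5, 0.2 mL) implanted sc or ip into groups of nine BDF1 mice on day 0. Drug given iv on day 1 (sc tumor) or ip on days 1, 5 and 9 (ip tumor), in 0.1 mL 5% v/v Me2SO-saline. Read-out is median survival time and %ILS versus untreated controls, excluding sixty-day survivors.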

Mus musculus [5] = organism: Mus musculus; test: Antitumor activity measured as optimal dose, against C26 colon carcinoma.; format: functional
Outline: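 Primary colon C26 carcinoma cells (trypan blue excluding, 2.5 × 10^5 cells/mouse) implanted in CDF1 mice on day 0. Drug given ip on days 1, 5 and 9 in 0.1 mL 5% v/v Me2SO-saline. Optimal dose in […]; %ILS and 60-day survivors scored.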

Mus musculus [6] = test: Antitumor activity measured as median survival time, for ip administration and ip inoculation of B16 melanoma.; format: functional; outline: as §3
Mus musculus [7] = organism: Mus musculus; test: Antitumor activity measured as median survival time, against C26 colon carcinoma.; format: functional; outline: as §2
Mus musculus [8] = test: Antitumor activity measured as median survival time, for iv administration and sc inoculation of B16 melanoma.
Mus musculus [9] = test: Antitumor activity measured as % increase in life span, for iv administration of compound and sc inoculation of B16 melanoma.
B16 = test: In vitro 50% Growth inhibition of sensitive B16 cells.; format: functional, Mus musculus; conditions: read-out: ID50 (the source's name)
Outline: (§4)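 Actively growing tumor cells in vitro (actinomycin-resistant P388/ADR leukemia; sensitive B16 melanoma); ID50 is concentration (nM) needed for 50% growth inhibition.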

L1210 [10] = test: 50% Inhibition of growth of L1210 cells in culture.; format: functional, Mus musculus; conditions: read-out: ID50 (the source's name)
Outline: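 L1210 leukemia cells growing actively in culture; ID50 is drug concentration (nM) giving 50% inhibition of growth relative to untreated L1210 cells.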

Mus musculus [11] = organism: Mus musculus; test: percent increase in median life time (%ILS) measured in mice bearing leukemia L!210; format: functional
Outline: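 CDF1 mice inoculated ip with 10^5 L1210 cells on day 0. Drug given ip on days 1, 5 and 9 at the optimal dose in mg/kg per injection. %ILS is the increase in median life span of treated dying animals versus untreated tumor-bearing mice. Over-60-day survivors are counted; 9 mice per group.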

P388/ADR [12] = test: Antitumor activity measured as Median survival time in days against P388/ADR, in ip implanted CDF1 mice, treated ip, qd 1-9; format: functional, Mus musculus
Outline: (§5)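 P388/ADR leukemia, a P388/S subline made resistant to intercalators, implanted ip in CDF1 mice. Drug given ip daily on days 1-9 at optimal dose. Read-out is median survival time of tumor-bearing mice and %ILS of treated dying animals versus controls. Survivors beyond 60 days are counted; 10 mice per group.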

P388/ADR [13] = test: Antitumor activity against P388/ADR, in ip implanted CDF1 mice, treated ip, qd 1-9 measured as optimal dose; format: functional, Mus musculus
Outline: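 P388/ADR leukemia implanted ip in CDF1 mice; drugs given ip once daily on days 1-9. Optimal dose recorded alongside median survival time and % increase in median life span of treated dying mice versus controls; survivors counted as >60-day survivors per group of 10.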

P388/ADR [14] = test: In vitro 50% Growth inhibition of actinomycin resistant P388/ADR cells; format: functional, Mus musculus; conditions: read-out: ID50 (the source's name); outline: as §4
P388/ADR [15] = test: Antitumor activity measured as %ILS against P388/ADR, in ip implanted CDF1 mice, treated ip, qd 1-9; format: functional, Mus musculus; outline: as §5
Mus musculus [16] = test: Antitumor activity measured as median survival time, for iv administration and sc inoculation of B16 melanoma.; remark: listed apart in the source
Mus musculus [17] = test: Antitumor activity measured as % increase in life span, for iv administration of compound and sc inoculation of B16 melanoma.; remark: listed apart in the source
[18] = Molar ratio of DNA to total amount of compound that is bound both intercalatively and covalently to calf thymus DNA helix; format: functional
Outline: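 [3H]Drug and purified calf thymus DNA dialyzed at 37 °C in Tris HCl pH 7.4 (20 mM per footnote; 25 mM in methods). Equilibrated complex precipitated twice with ethanol to remove unbound drug. Molar DNA/drug ratio based on total bound drug, intercalative plus covalent.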

[19] = ratio of DNA to compound bound entirely by covalent bonding to DNA base.; format: functional
Outline: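 [3H]Drug and purified calf thymus DNA dialyzed at 37 °C in Tris HCl buffer; complex twice ethanol-precipitated to remove unbound drug. Molar DNA/drug ratio calculated from drug bound only covalently to DNA bases.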

Cc1c2oc3c(C)c(OCC4CO4)cc(C(=O)N[C@@H]4C(=O)N[C@H](C(C)C)C(=O)N5CCC[C@H]5C(=O)N(C)CC(=O)N(C)[C@@H](C(C)C)C(=O)O[C@@H]4C)c3nc-2c(C(=O)N[C@@H]2C(=O)N[C@H](C(C)C)C(=O)N3CCC[C@H]3C(=O)N(C)CC(=O)N(C)[C@@H](C(C)C)C(=O)O[C@@H]2C)c(N)c1=O (stereo in doubt) [listing 1 of 2 here]
IC50 (L1210 [1]): 0.05 µM | IC50 (L1210 [2]; l1210): 0.06 µM | ΔTm (Bos taurus): 5

COc1cccc2c1C(=O)c1c(O)c3c(c(O)c1C2=O)C[C@@](O)(C(=O)CO)C[C@@H]3O[C@H]1C[C@H](N)[C@H](O)[C@H](C)O1 [DOXORUBICIN]
ILS (Mus musculus [3]): 118% | ILS (Mus musculus [4]): 224% | Dose (Mus musculus [5]): 2.5 mg/kg | MST (Mus musculus [6]): 60 days | MST (Mus musculus [7]): 48 days | MST (Mus musculus [8]): 59 days | ILS (Mus musculus [9]): 79%

Cc1c2oc3c(C)c(OCC4CO4)cc(C(=O)N[C@@H]4C(=O)N[C@H](C(C)C)C(=O)N5CCC[C@H]5C(=O)N(C)CC(=O)N(C)[C@@H](C(C)C)C(=O)O[C@@H]4C)c3nc-2c(C(=O)N[C@@H]2C(=O)N[C@H](C(C)C)C(=O)N3CCC[C@H]3C(=O)N(C)CC(=O)N(C)[C@@H](C(C)C)C(=O)O[C@@H]2C)c(N)c1=O (stereo in doubt) [listing 2 of 2 here]
IC50 (B16): 0.0035 µM | IC50 (L1210 [10]): 0.0568 µM | ILS (Mus musculus [11]): 143% | ILS (Mus musculus [4]): 74% | Dose (Mus musculus [5]): 0.9 mg/kg | MST (Mus musculus [6]): 33 days | MST (P388/ADR [12]): 43 days | Dose (P388/ADR [13]): 0.8 mg/kg | IC50 (P388/ADR [14]): 0.135 µM | ILS (P388/ADR [15]): 377% | MST (Mus musculus [16]): 53 days | ILS (Mus musculus [17]): 60%

Cc1c2oc3c(C)c(OC[C@H]4CO4)cc(C(=O)N[C@@H]4C(=O)N[C@H](C(C)C)C(=O)N5CCC[C@H]5C(=O)N(C)CC(=O)N(C)[C@@H](C(C)C)C(=O)O[C@@H]4C)c3nc-2c(C(=O)N[C@@H]2C(=O)N[C@H](C(C)C)C(=O)N3CCC[C@H]3C(=O)N(C)CC(=O)N(C)[C@@H](C(C)C)C(=O)O[C@@H]2C)c(N)c1=O
IC50 (L1210 [2]; Mus musculus, L1210): 0.06 µM

Cc1c2oc3c(C)c(OCC4CO4)cc(C(=O)N[C@@H]4C(=O)N[C@@H](C(C)C)C(=O)N5CCC[C@H]5C(=O)N(C)CC(=O)N(C)[C@@H](C(C)C)C(=O)O[C@H]4C)c3nc-2c(C(=O)N[C@@H]2C(=O)N[C@@H](C(C)C)C(=O)N3CCC[C@H]3C(=O)N(C)CC(=O)N(C)[C@@H](C(C)C)C(=O)O[C@H]2C)c(N)c1=O (stereo in doubt)
Ratio [18]: 32 | Ratio [19]: 520
